Results reported in ChEMBL document CHEMBL1122058, “Agents for the treatment of brain injury. 1. (Aryloxy)alkanoic acids” (J Med Chem, 1982).
Activity calls are given as the source filed them. The rule behind the calls is not given here.

Legend:
[1] = Dissociation constant (pKa) (determined in 30% EtOH); format: physicochemical
Rattus norvegicus [2] = organism: Rattus norvegicus; assay: Relative salidiuretic efficacy was scored in Rat; weak; format: functional, organism-based; details: Urine
[3] = Distribution coefficient (D %) between octanol and buffer of pH 7.4; format: physicochemical; details: octanol/water
Felis catus [4] = organism: Felis catus; assay: In vitro inhibition of HCO3- stimulated swelling in cat cerebrocortical tissue slice; format: functional; details: read-out: I 50
Method in brief: (§1)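 Cat cerebral cortex slices (~150 mg, 0.5 mm) incubated aerobically 60 min at 37 °C in K+-rich (27 mM) Hepes-buffered saline-glucose with test compound as Na salt. HCO3- (NaHCO3 or TEAB) added from sidearm at 20 min to 10 mM final; HCO3- flasks gassed with 2.5% CO2/97.5% O2. Swelling by reweighing; Na+/K+ by flame photometry, Cl- by amperometric titration. Units: per g initial fresh weight; means ± SE, Student's t test.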

Rattus norvegicus [5] = organism: Rattus norvegicus; assay: Relative salidiuretic efficacy was scored in Rat; inactive; format: functional, organism-based; details: Urine
Felis catus [6] = assay: Mortality of animals recorded as the number of animals dead out of the total animals (16) taken for the study at dose 1 mg/kg; format: functional
Method in brief: (§2)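 Adult conditioned cats (2.5–4 kg) under iv methohexital (13.25 mg/kg, plus 2.75 mg/kg if needed) received machine-induced acceleration/deceleration head injury. Forty min later they were paralysed with gallamine and ventilated with 6% O2/94% N2 for 60 min (arterial pO2 23 ± 1 torr). Drug was given iv 20 min post-injury, before hypoxemia. Mortality was scored as dead/total, chi-square tested.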

Felis catus [7] = assay: Relative salidiuretic efficacy was scored in cat upon intravenous administration of 20 mg/kg of Na salt; inactive; format: functional, organism-based; parameters: dose 20 mg/kg; details: Urine
Canis familiaris [8] = organism: Canis familiaris; assay: Relative salidiuretic efficacy was scored in dog; Marginal; format: functional, organism-based; details: Canis lupus familiaris; Urine
Rattus norvegicus [9] = organism: Rattus norvegicus; assay: Relative salidiuretic efficacy was scored in Rat; Marginal; format: functional, organism-based; details: Urine
Felis catus [10] = assay: Mortality of animals recorded as the number of animals dead out of the total animals (18) taken for the study at dose 30 mg/kg given q.i.d.; format: functional; method in brief: as §2
Canis familiaris [11] = organism: Canis familiaris; assay: Relative salidiuretic efficacy was scored in dog; weak; format: functional, organism-based; details: Canis lupus familiaris; Urine
Pan troglodytes [12] = organism: Pan troglodytes; assay: Relative salidiuretic efficacy was scored in chimpanzee; weak; format: functional, organism-based; details: Urine
Felis catus [13] = organism: Felis catus; assay: In vitro inhibition of HCO3- stimulated swelling in cat cerebrocortical tissue slice; At no concentration was swelling inhibited 100%; format: functional; details: read-out: I 50; method in brief: as §1
Pan troglodytes [14] = organism: Pan troglodytes; assay: Relative salidiuretic efficacy was scored in chimpanzee; moderate; format: functional, organism-based; details: Urine
Canis familiaris [15] = organism: Canis familiaris; assay: Relative salidiuretic efficacy was scored in dog; moderate; format: functional, organism-based; details: Canis lupus familiaris; Urine
Rattus norvegicus [16] = organism: Rattus norvegicus; assay: Relative salidiuretic efficacy was scored in Rat; moderate; format: functional, organism-based; details: Urine

CCCC[C@@]1(C2CCCC2)Cc2cc(OCC(=O)O)c(Cl)c(Cl)c2C1=O
pKa [1]: 3.9
Relative salidiuretic activity (Rattus norvegicus [2]): weak
Distribution [3]: 99%
IC50 (Felis catus [4]): 50 µM

CCCC[C@]1(C2CCCC2)Cc2cc(OCC(=O)O)c(Cl)c(Cl)c2C1=O
pKa [1]: 3.9
Relative salidiuretic activity (Rattus norvegicus [2]): weak
Distribution [3]: 99%
IC50 (Felis catus [4]): 0.0003 µM

CCCC[C@]1(C2CCCC2)Cc2cc(OCCCC(=O)O)c(Cl)c(Cl)c2C1=O
pKa [1]: 4.4
Distribution [3]: 99.9%
IC50 (Felis catus [4]): 1 µM
Relative salidiuretic activity (Rattus norvegicus [5]): inactive

C[C@]1(C2CCCC2)Cc2cc(OCCCC(=O)O)c(Cl)c(Cl)c2C1=O
pKa [1]: 5.7
Mortality (Felis catus [6]): 5
Relative salidiuretic activity (Felis catus [7]): inactive
Distribution [3]: 99%
IC50 (Felis catus [4]): 0.01 µM
Relative salidiuretic activity (Rattus norvegicus [5]): inactive

CCCC[C@@]1(C2CCCC2)Cc2cc(OCCCC(=O)O)c(Cl)c(Cl)c2C1=O
pKa [1]: 4.4
Distribution [3]: 99.9%
Relative salidiuretic activity (Rattus norvegicus [5]): inactive

C[C@@]1(C2CCCC2)Cc2cc(OCCCC(=O)O)c(Cl)c(Cl)c2C1=O
pKa [1]: 5.7
Relative salidiuretic activity (Canis familiaris [8]): inactive
Distribution [3]: 99%
IC50 (Felis catus [4]): 0.25 µM
Relative salidiuretic activity (Rattus norvegicus [9]): inactive

C[C@H]1CC2C(C(O)CC3(C)C2CC[C@]3(O)C(=O)COC(=O)CCC(=O)[O-])C2(C)C=CC(=O)C=C12.[Na+] (stereo partly drawn)
Mortality (Felis catus [10]): 9

CCC(C)C(=O)c1ccc(OCC(=O)O)c(Cl)c1Cl (stereo not drawn)
pKa [1]: 3.5
Relative salidiuretic activity (Canis familiaris [11]): weak
Distribution [3]: 96%
IC50 (Felis catus [4]): 0.5 µM
Relative salidiuretic activity (Rattus norvegicus [5]): inactive
Relative salidiuretic activity (Pan troglodytes [12]): weak

CC(C)(Oc1cc2c(c(Cl)c1Cl)C(=O)C(C)(C1CCCC1)C2)C(=O)O (racemic)
pKa [1]: 3.7
Distribution [3]: 98.6%
IC50 (Felis catus [4]): > 100 µM

CCCC1(C2CCCC2)Cc2cc(OCCCC(=O)O)c(Cl)c(Cl)c2C1=O (racemic)
pKa [1]: 4.1
IC50 (Felis catus [13]): 0.008 µM
Distribution [3]: 99.6%
Relative salidiuretic activity (Rattus norvegicus [9]): Marginal

CC1(C2CCCC2)Cc2cc(OC/C=C/CC(=O)O)c(Cl)c(Cl)c2C1=O (racemic)
pKa [1]: 5.1
Distribution [3]: 98%
IC50 (Felis catus [4]): > 40 µM

CCCCC1(C2CCCC2)Cc2cc(OCCCC(=O)O)c(Cl)c(Cl)c2C1=O (racemic)
pKa [1]: 4.4
Distribution [3]: 99.8%
IC50 (Felis catus [4]): 0.004 µM
Relative salidiuretic activity (Rattus norvegicus [5]): inactive

CCC1(C2CCCC2)Cc2cc(OCC(=O)O)c(Cl)c(Cl)c2C1=O (racemic)
Relative salidiuretic activity (Pan troglodytes [14]): moderate
pKa [1]: 3.9
Relative salidiuretic activity (Canis familiaris [15]): moderate
Relative salidiuretic activity (Rattus norvegicus [16]): moderate
Distribution [3]: 97%
IC50 (Felis catus [4]): 0.001 µM
